The text below walks through data of the array DNA melting data of Ke et al. (doi:10.1101/2024.01.08.574731).

The nature of data set [1]: melting temperature; fluorescence melt of hairpins on a sequencing array, two-state fit, raised by 9.35 °C to match UV melts. The note with it: sodium 0.088 M. The gist of the method: (§1)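 Two-state fits, bootstrapped, provided melting temperature and folding enthalpy from Cy3 fluorescence normalised to pre-quench Cy3 and to control constructs. Library hairpins with annealed Cy3 and quencher oligos were imaged on a sequenced MiSeq flow cell in 50 mM Na-HEPES pH 8.0, 25 mM NaCl, at 2.5 °C intervals up to 60 °C. Four replicates were combined with inverse-variance weighting. A 9.35 °C upward shift was applied to fitted temperatures to match UV melts.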

The nature of data set [2]: folding enthalpy; higher = less favourable; fluorescence melt of hairpins on a sequencing array, two-state fit. The note with it: sodium 0.088 M. The gist of the method:
as §1

For GCTGGAGGAAACTCCGGC ((.((((....)))).)), the Tm in data set [1] is 57.1 °C. Besides, the folding enthalpy in data set [2] is -40.4 kcal/mol.
As for GCTGGAGGAAACTTCAGC ((((.((....)).)))), the Tm in data set [1] turned out to be 50 °C. In data set [2], the folding enthalpy was -40.8 kcal/mol.
Taken in the same sequence, the figures for GCTGGATCGAAAGATAGC (((..(((....)))))) were 30.8 °C and -21 kcal/mol.
Take GCTGGCCCGAAAGGGAGC (((..(((....)))))): in data set [1], the Tm was 44 °C. Besides, the folding enthalpy in data set [2] is -12.7 kcal/mol.
Taken in the same sequence, the figures for GCTGGCGAAAGCCAAGC ((((((....))).))) were 66.5 °C and -20.2 kcal/mol.
Taken in the same sequence, the figures for GCTGGCGAAAGCCCTAGC ((((((....)))..))) were 40.9 °C and -12 kcal/mol.
The corresponding values for GCTGGCGAAAGCCTAGC ((((((....))).))) are 59.3 °C and -19.4 kcal/mol.
Regarding GCTGGGCCGAAAGGCAGC (((..(((....)))))), the Tm in data set [1] stood at 48.5 °C. For the same sequence, in data set [2], the folding enthalpy is -13.3 kcal/mol.
The corresponding values for GCTGGGCGAAAGCACCGC ((.(.((....)).).)) are 52.7 °C and -20.7 kcal/mol.
Consider GCTGGGCGAAAGCCGGGC ((..(((....)))..)), for which, in data set [1], the Tm is 55.6 °C. Further, the folding enthalpy in data set [2] was -19.3 kcal/mol.
Turning to GCTGGGCGAAAGCCTTGC ((..(((....)))..)), the Tm in data set [1] amounted to 53.2 °C. Moreover, the folding enthalpy in data set [2] is -17.1 kcal/mol.
Taken in the same sequence, the figures for GCTGGTACGAAAGTAAGC (((..(((....)))))) were 34.2 °C and -16.2 kcal/mol.
The corresponding values for GCTGGTCGAAAGACAGC (((.(((....)))))) are 54.7 °C and -27.3 kcal/mol.
Taken in the same sequence, the figures for GCTGGTGGAAACATCAGC ((((.((....)).)))) were 53.4 °C and -39.5 kcal/mol.
On to GCTGGTGGAAACGCCAGC (((((.(....).))))), for which the Tm in data set [1] worked out at 61.8 °C. Also, the folding enthalpy in data set [2] was -52.9 kcal/mol.
The corresponding values for GCTGTAACGAAAGTTAGC (((..(((....)))))) are 35 °C and -20.5 kcal/mol.
GCTGTACCGAAAGGTAGC (((..(((....)))))): the Tm in data set [1] was 43.7 °C. Further, in data set [2], the folding enthalpy was -15.4 kcal/mol.
Taken in the same sequence, the figures for GCTGTACGAAAGTAAGC (((.(((....)))))) were 49.2 °C and -27.1 kcal/mol.
Taken in the same sequence, the figures for GCTGTAGGAAACTATGGC ((..(((....)))..)) were 34.7 °C and -26.3 kcal/mol.
For the sequence GCTGTCCGAAAGGAAAGC (((.(((....))).))), in data set [1], the Tm was determined as 53.7 °C. Moreover, in data set [2], the folding enthalpy was -37.8 kcal/mol.
The corresponding values for GCTGTCGAAAGACAAGC ((((((....))).))) are 54.4 °C and -27.8 kcal/mol.
As for GCTGTCGAAAGACATAGC ((((((....)))..))), the Tm in data set [1] was determined as 45.1 °C. For the same sequence, the folding enthalpy in data set [2] is -16.4 kcal/mol.
Consider GCTGTCGAAAGACGCAGC ((((((....)))..))), for which the Tm in data set [1] came out at 46.6 °C. In addition, the folding enthalpy in data set [2] is -14.1 kcal/mol.
The corresponding values for GCTGTCGAAAGACGTAGC ((((((....)))..))) are 48.1 °C and -22.7 kcal/mol.
Taken in the same sequence, the figures for GCTGTGCGAAAGCAAGGC ((..(((....)))..)) were 50.6 °C and -20 kcal/mol.
Taken in the same sequence, the figures for GCTGTGCGAAAGCAGAGC (((.(((....))).))) were 57.8 °C and -56 kcal/mol.
Turning to GCTGTGCGAAAGCATAGC (((.(((....))).))), the Tm in data set [1] turned out to be 59.4 °C. Moreover, in data set [2], the folding enthalpy is -57.9 kcal/mol.
The corresponding values for GCTGTGCGAAAGCATCGC ((..(((....)))..)) are 44.6 °C and -17.9 kcal/mol.
Taken in the same sequence, the figures for GCTGTGCGAAAGCCCTGC ((.(.((....)).).)) were 41.9 °C and -15.3 kcal/mol.
The corresponding values for GCTGTGGGAAACCATGGC ((..(((....)))..)) are 44.5 °C and -33.5 kcal/mol.
For GCTGTTCCGAAAGGAAGC (((..(((....)))))), the Tm in data set [1] worked out at 35.1 °C. Besides, the folding enthalpy in data set [2] was -14 kcal/mol.
With GCTGTTCGAAAGAAGAGC (((.(((....))).))), the Tm in data set [1] stood at 50.6 °C. Moreover, the folding enthalpy in data set [2] is -37.2 kcal/mol.
Take GCTGTTGAAAAACAGC ((((((....)))))): the Tm in data set [1] stood at 59.2 °C. Moreover, the folding enthalpy in data set [2] is -38.6 kcal/mol.
The corresponding values for GCTGTTGCGAAAGCAAGC (((..(((....)))))) are 47.3 °C and -12.6 kcal/mol.
The corresponding values for GCTTAAACGAAAGTTAGC (((..(((....)))))) are 33.9 °C and -16.2 kcal/mol.
The corresponding values for GCTTACCCGAAAGGGAGC (((..(((....)))))) are 39 °C and -15.3 kcal/mol.
Consider GCTTACGAAAGTACAAGC ((((((....)))..))), for which, in data set [1], the Tm amounted to 37.6 °C. Further, the folding enthalpy in data set [2] was -20 kcal/mol.
